Experimental data as given in paper PMC8190911 (ACS Omega, 2021).

Columns and labels:
[1] = target: T1, horseradish peroxidase (HRP) (Armoracia rusticana, UniProt P00433); assay: Inhibition of HRP activity; assay type: biochemical
T1 sequence (P00433 31-338 limits assumed): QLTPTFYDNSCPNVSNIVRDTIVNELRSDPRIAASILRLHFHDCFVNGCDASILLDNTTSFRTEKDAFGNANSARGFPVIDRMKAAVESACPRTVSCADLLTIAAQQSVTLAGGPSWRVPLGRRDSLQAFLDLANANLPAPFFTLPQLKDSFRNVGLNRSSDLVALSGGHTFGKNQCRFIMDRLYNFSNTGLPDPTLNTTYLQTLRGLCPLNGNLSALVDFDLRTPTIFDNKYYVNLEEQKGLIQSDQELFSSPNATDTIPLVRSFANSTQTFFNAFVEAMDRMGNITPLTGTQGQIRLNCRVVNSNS
In short: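 HRP (10 μL) combined with test compound (10 μL, 250–1000 μM) and 100 μL TMB. Reaction started with 0.03% (v/v) H2O2. The blue oxidised TMB product was read at 655 nm and % inhibition calculated against uninhibited activity. Sodium azide at 1000 μM served as reference inhibitor. Performed in triplicate.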

OATP1B3 = conditions: read-out: IC50, inhibition of OATP1B3-mediated transport of CCK-8; ref Li et al.; cited from earlier work
rat splenic lymphocytes = assay: Splenic lymphocyte proliferation with Con-A and HU; assay type: cell-based; conditions: HU 50 μM, rutin or gallic acid 10 μM, Con-A 5 μg/mL, 48 h, MTT
In short: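 Spleens were taken aseptically from control rats into incomplete RPMI and minced through a strainer. Erythrocytes were lysed with 155 mM NH4Cl, 12 mM NaHCO3 and 0.1 mM EDTA, and the cells were washed and resuspended in complete RPMI. Cells were seeded at 2.5 × 10^4 per well, pretreated with test compound plus HU for 1 h at 37 °C, then stimulated with Con-A for 48 h. MTT (2.5 mg/mL, 20 μL) was added for 4 h and absorbance read at 570 nm. Groups were compared by Student's t-test.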

[2] = rat; cited from earlier work
[3] = target: urease from Canavalin ensiformis (jack bean) (Canavalia ensiformis, UniProt P07374); assay: Inhibition of urease activity; assay type: biochemical
Chain of urease from Canavalin ensiformis (jack bean) (P07374 whole entry, looked up): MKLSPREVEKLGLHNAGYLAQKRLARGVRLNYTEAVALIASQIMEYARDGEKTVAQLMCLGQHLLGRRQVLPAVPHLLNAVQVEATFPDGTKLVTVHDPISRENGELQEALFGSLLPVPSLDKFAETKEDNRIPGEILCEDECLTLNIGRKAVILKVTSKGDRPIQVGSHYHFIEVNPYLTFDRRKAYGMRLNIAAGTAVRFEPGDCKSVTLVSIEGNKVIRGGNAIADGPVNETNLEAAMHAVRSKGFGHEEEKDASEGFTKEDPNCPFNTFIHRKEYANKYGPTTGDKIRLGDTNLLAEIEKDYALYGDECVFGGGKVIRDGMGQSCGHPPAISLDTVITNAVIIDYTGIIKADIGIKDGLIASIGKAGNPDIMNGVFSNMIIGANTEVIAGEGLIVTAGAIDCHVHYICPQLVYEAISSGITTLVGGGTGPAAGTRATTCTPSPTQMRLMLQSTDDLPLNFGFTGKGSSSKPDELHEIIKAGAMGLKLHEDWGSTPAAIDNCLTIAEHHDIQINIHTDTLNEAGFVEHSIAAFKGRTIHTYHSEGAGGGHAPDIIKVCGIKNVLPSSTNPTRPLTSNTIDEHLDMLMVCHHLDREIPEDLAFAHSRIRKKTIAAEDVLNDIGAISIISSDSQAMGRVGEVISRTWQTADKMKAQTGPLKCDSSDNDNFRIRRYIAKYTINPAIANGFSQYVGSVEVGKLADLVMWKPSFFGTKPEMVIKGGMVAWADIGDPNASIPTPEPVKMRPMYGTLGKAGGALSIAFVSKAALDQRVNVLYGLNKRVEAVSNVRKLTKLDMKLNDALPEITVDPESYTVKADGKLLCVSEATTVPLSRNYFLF

CYP2E1 = conditions: cited from earlier work
red blood cells = assay: Hemolysis assay on rat RBCs; assay type: cell-based; conditions: up to 1 mg/mL, 30 min at 37 °C
In short: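 Blood from control rats drawn into aqueous EDTA and spun at 8000 rpm for 10 min. RBCs washed three times in PBS (pH 7.4) and diluted 1:10. Diluted cells (100 μL) mixed with 900 μL PBS containing test compound at 0.1 to 1 mg/mL. Blank PBS served as negative control and 1% Triton X-100 as positive control. Incubated 30 min at 37 °C with shaking, spun at 4 °C, supernatant absorbance read at 540 nm. % hemolysis scaled between the PBS and Triton absorbances.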

[4] = at the concentration range of 250–1000 μM

Structure (SMILES)	inhibition of HRP [1, 4]	IC50 (OATP1B3)	effect on proliferation of lymphocytes (rat splenic lymphocytes)	effect on oral exposure of rosuvastatin [2]	IC50 [3]	inhibition of HRP ([1]; at a concentration of 1000 μM)	effect on expression of CYP2E1 (CYP2E1)	RBCs lysis (% Hb released relative to positive and negative controls) (red blood cells)
O=C(O)c1cc(O)c(O)c(O)c1 [gallic acid]	53–70%	1.6 µM	significantly elevated the proliferation of lymphocytes	augmented the oral exposure of rosuvastatin	635 µM			
[N-]=[N+]=[N-].[Na+] [sodium azide, reference compound]						97%		
C[C@@H]1O[C@@H](OC[C@H]2O[C@@H](Oc3c(-c4ccc(O)c(O)c4)oc4cc(O)cc(O)c4c3=O)[C@H](O)[C@@H](O)[C@@H]2O)[C@H](O)[C@H](O)[C@H]1O [rutin, Rutin]	40–64%		no considerable influence		780 µM		enhanced its expression	≤ 5%
NC(=O)NO [HU, Hydroxyurea, reference compound]			decreased					
